Results collected from several papers.
Protocols differ between the studies behind these lines. Converted amounts (≈) assume the structure as drawn.
Organism: Staphylococcus aureus

| SMILES | test | system | setting | measurement | result |
| --- | --- | --- | --- | --- | --- |
| C[C@@H](N)[C@H](O)CCCCCCCC(=O)CCCCCCCCCCCCCC[C@@H](O[C@@H]1O[C@H](CO)[C@H](O)[C@H](O)[C@H]1O)[C@@H](C)N | microbial growth, resazurin | ATCC12600 | 50 µM | inhibition | 99% |
| O=C(O)c1cn(C2CC2)c2cc(N3CCNCC3)c(F)cc2c1=O | microbial growth, well diffusion | ATCC23235 | 100 µg/mL | inhibition zone | 36 mm |
| COc1ccc2c(c1OC)CN1CCc3cc4c(cc3C1C2)OCO4 (stereo not shown) | microbial growth | – | 24 h | MIC50 | > 1600 µM |
| Cc1onc(-c2ccccc2)c1C(=O)N[C@@H]1C(=O)N2[C@@H]1SC(C)(C)[C@@H]2C(=O)O | microbial growth | MRSA | drug-resistant strain | MIC | > 4 µg/mL |
| O=C(O)c1cn(C2CC2)c2cc(N3CCNCC3)c(F)cc2c1=O | microbial growth, broth dilution | ATCC33591 MRSA | 16 h, drug-resistant strain | MIC | 6.25 µM |
| COc1cccc(OC)c1C(=O)N[C@@H]1C(=O)N2[C@@H]1SC(C)(C)[C@@H]2C(=O)O | microbial growth, broth dilution | ATCCBAA44 | drug-resistant strain | MIC | > 64 µg/mL |
| O=C/C=C/c1ccccc1 | microbial growth, well diffusion | MTCC96 | 1000 µg/mL, 18 h | inhibition zone | 8 mm |
| CN(C)[C@@H]1C(O)=C(C(N)=O)C(=O)[C@@]2(O)C(O)=C3C(=O)c4c(O)cccc4[C@@](C)(O)[C@H]3C[C@@H]12 | microbial growth, broth dilution | ATCC33591 MRSA | 16 h, drug-resistant strain | MIC | 100 µM |
| CC(=O)NC[C@H]1CN(c2ccc(N3CCOCC3)c(F)c2)C(=O)O1 | microbial growth, broth dilution | MRSA | – | MIC | 1 µg/mL |
| C[C@H]1COc2c(N3CCN(C)CC3)c(F)cc3c(=O)c(C(=O)O)cn1c23 | microbial growth | MRSA | drug-resistant strain | MIC | 0.25 µg/mL |
| CC(=O)NC[C@H]1CN(c2ccc(N3CCOCC3)c(F)c2)C(=O)O1 | microbial killing | ATCC43300 MRSA | – | MBC | 40.6 µg/mL (≈ 120 µM) |
| CN[C@H](CC(C)C)C(=O)N[C@H]1C(=O)N[C@@H](CC(N)=O)C(=O)N[C@H]2C(=O)N[C@H]3C(=O)N[C@H](C(=O)N[C@H](C(=O)O)c4cc(O)cc(O)c4-c4cc3ccc4O)[C@H](O)c3ccc(c(Cl)c3)Oc3cc2cc(c3O[C@@H]2O[C@H](CO)[C@@H](O)[C@H](O)[C@H]2O[C@H]2C[C@](C)(N)[C@H](O)[C@H](C)O2)Oc2ccc(cc2Cl)[C@H]1O | microbial growth, broth dilution | ATCCBAA44 | drug-resistant strain | MIC | 1 µg/mL |
| CCc1ccc(N2C(=O)/C(=C3/C(=O)N(C)c4ccc(Cl)cc43)NC2=S)cc1 | microbial growth, broth dilution | ATCC43300 MRSA | – | MIC | 9.2 µg/mL |
| C[C@@H]1C[C@@H]([C@H](O)CC2CC(=O)NC(=O)C2)C(=O)[C@@H](C)C1 | microbial growth, broth dilution | ATCC6538 | – | MIC | 28 µg/mL |
| CN1C(=S)N(c2ccccc2)C(=O)/C1=C1/C(=O)N(C)c2ccc(Cl)cc21 | microbial growth, broth dilution | ATCC43300 MRSA | – | MIC | 2.4 µg/mL |
| CCOC(=O)/C=C1/SC(N/N=C/c2c(-c3ccc(F)cc3)nc3ncccn23)=NC1=O | microbial growth, well diffusion | ATCC23235 | 100 µg/mL | inhibition zone | 10 mm |
